Calls of active or inactive are those of the source. The rule behind the calls is not given here.
Tests used:
[1] = target: Human immunodeficiency virus type 1 reverse transcriptase (Human immunodeficiency virus 1) (UniProt Q72547); assay: Inhibition of HIV 3B reverse transcriptase at 10 uM using [3H]TTP as a tracer by scintillation counting
In short: (§1)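 Resin-bound poly(A) template in scintillation format incubated with compound and [3H]-TTP tracer; reaction started by adding RT enzyme, run 3 h at 37 °C, quenched with stop buffer; incorporated [3H]-TTP counted 1 min per sample on a beta counter.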

[2] = test system: Human immunodeficiency virus 1; assay: Antiviral activity against HIV1 3B infected in human CEM-SS cells assessed as reduction in virus-induced cytopathic effect at 10 uM after 6 days by MTS assay; type: functional; design: scale not given: the % may be the effect or the level left
[3] = target: Human immunodeficiency virus type 1 integrase (Human immunodeficiency virus 1, UniProt Q7ZJM1); assay: Inhibition of HIV 3B integrase strand transfer activity
In short: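 IN expressed in E. coli BL21(DE3) by IPTG induction. 600 nM IN in HEPES pH 7.5, 10 mM MnCl2, 1 mM DTT, 10% glycerol, BSA, Brij-35 preincubated 10 min at room temperature with inhibitor or DMSO; 50 nM annealed 5'-biotin/3'-cy5 duplex DNA added, 2 h 37 °C. Product captured on streptavidin plate, washed, eluted with formamide, fluorescence read.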

[4] = target: Human immunodeficiency virus type 1 reverse transcriptase (Human immunodeficiency virus 1) (UniProt Q72547); assay: Inhibition of HIV 3B reverse transcriptase at 100 uM using [3H]TTP as a tracer by scintillation counting; in short: as §1
[5] = Cytotoxicity against human CEM-SS cells after 6 days by MTS assay; type: cell-based; conditions: read-out: TC50
[6] = test system: Human immunodeficiency virus 1; assay: Antiviral activity against HIV1 3B infected in human CEM-SS cells assessed as inhibition of virus-induced cytopathic effect after 6 days by MTS assay; type: functional, organism-based; conditions: Human immunodeficiency virus 1, 3B, 144 h
In short: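 CEM-SS cells mixed with pre-titered HIV-1 IIIB (virus control wells lose 70–95% viability) in presence of compound, incubated 6 days; cytoprotection read by MTS or XTT dye reduction. Plates held cell, virus, compound toxicity and colorimetric controls; AZT positive control. EC50 = concentration inhibiting virus replication by 50%.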

[7] = target: Human immunodeficiency virus type 1 reverse transcriptase (Human immunodeficiency virus 1, UniProt Q72547); assay: Inhibition of HIV 3B reverse transcriptase using [3H]TTP as a tracer by scintillation counting
[8] = Therapeutic index, ratio of TC50 for human CEM-SS cells to EC50 for HIV1 3B; type: cell-based; conditions: read-out: TI
In short: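 TI calculated as TC50/EC50 from the 6-day CEM-SS cytoprotection assay (HIV-1 IIIB; MTS or XTT dye reduction) and matching compound-only toxicity wells.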

Chain of Human immunodeficiency virus type 1 integrase (Q7ZJM1 whole entry): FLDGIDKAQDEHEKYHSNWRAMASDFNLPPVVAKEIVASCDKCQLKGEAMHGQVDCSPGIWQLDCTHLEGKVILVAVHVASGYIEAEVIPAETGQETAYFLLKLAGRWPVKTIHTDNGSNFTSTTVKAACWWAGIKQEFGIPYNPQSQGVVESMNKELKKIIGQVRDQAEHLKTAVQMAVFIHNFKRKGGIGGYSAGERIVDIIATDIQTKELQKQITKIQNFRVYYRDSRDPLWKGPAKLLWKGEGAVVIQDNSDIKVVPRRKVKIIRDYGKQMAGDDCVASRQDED

| Structure (SMILES) | inhibition [1] | Activity [2] | IC50 [3] | inhibition [4] | CC50 at 144 h [5] | EC50 [6] | IC50 [7] | selectivity ratio [8] |
| --- | --- | --- | --- | --- | --- | --- | --- | --- |
| CC(C)c1c(Cc2ccccc2)n(COCCCc2ccc(C(=O)/C=C(\O)C(=O)O)cc2)c(=O)[nH]c1=O | 100% | 91% | 8.2 µM | 100% | – | – | – | – |
| CC(C)c1c(Cc2ccccc2)n(COCCc2ccc(C(=O)/C=C(\O)C(=O)O)cc2)c(=O)[nH]c1=O | 100% | 100% | 7.4 µM | 100% | – | – | – | – |
| CC(C)c1c(Cc2ccccc2)n(COCc2ccc(Cc3cccc(C(=O)/C=C(\O)C(=O)O)c3)cc2)c(=O)[nH]c1=O | – | – | 11 µM | – | > 100 µM | 0.46 µM | 0.16 µM | > 220 |
| CC(C)c1c(Cc2ccccc2)[nH]c(=O)n(CCc2ccc(C(=O)/C=C(\O)C(=O)O)cc2)c1=O | 0% | 28% | 8 µM | 0% | – | – | – | – |
| CC(C)c1c(Cc2ccccc2)[nH]c(=O)n(CCCCc2ccc(C(=O)/C=C(\O)C(=O)O)cc2)c1=O | 0% | 0% | 37 µM | 0% | – | – | – | – |
| CCc1c(Cc2ccccc2)n(COCc2ccc(Cc3cccc(C(=O)/C=C(\O)C(=O)O)c3)cc2)c(=O)[nH]c1=O | – | – | 16 µM | – | 32 µM | 0.56 µM | 0.71 µM | 56 |
| CCc1c(Cc2ccccc2)nc(SCc2ccc(C(=O)/C=C(\O)C(=O)O)cc2)[nH]c1=O | 0% | inactive | > 100 µM | 0% | – | – | – | – |
| CC(C)c1c(Cc2ccccc2)[nH]c(=O)n(CCCc2ccc(C(=O)/C=C(\O)C(=O)O)cc2)c1=O | 0% | 0.6% | 12 µM | 0% | – | – | – | – |
| Cc1cc(C)cc(Cc2c(C(C)C)c(=O)[nH]c(=O)n2COCc2ccc(Cc3cccc(C(=O)/C=C(\O)C(=O)O)c3)cc2)c1 | – | – | 22 µM | – | 96 µM | 0.17 µM | 0.1 µM | 560 |
| CCc1c(Cc2cc(C)cc(C)c2)n(COCc2ccc(Cc3cccc(C(=O)/C=C(\O)C(=O)O)c3)cc2)c(=O)[nH]c1=O | – | – | 14 µM | – | > 100 µM | 0.014 µM | 0.028 µM | > 710 |
| CCc1c(Cc2ccccc2)nc(SCc2ccc(Cc3cccc(C(=O)/C=C(\O)C(=O)O)c3)cc2)[nH]c1=O | 0% | inactive | > 100 µM | 0% | – | – | – | – |
| CC(C)c1c(Cc2ccccc2)[nH]c(=O)n(CCCCCCc2ccc(C(=O)/C=C(\O)C(=O)O)cc2)c1=O | 0% | 9% | > 100 µM | 0% | – | – | – | – |
